Reference: ChEMBL document CHEMBL5331087, “Targeted AURKA degradation: Towards new therapeutic agents for neuroblastoma” (Eur J Med Chem, 2023)
pIC50: −log10 of the molar value. The source made the active and inactive calls. No cut-off for these calls is given here.

Key:
[1] = molecular target: T1, N-myc proto-oncogene protein (Homo sapiens) (UniProt P04198); assay: Induction of MYCN degradation in human NGP cells at 500 nM measured for 72 hrs by Western blot analysis relative to control; type: cell-based
T1 sequence (whole entry): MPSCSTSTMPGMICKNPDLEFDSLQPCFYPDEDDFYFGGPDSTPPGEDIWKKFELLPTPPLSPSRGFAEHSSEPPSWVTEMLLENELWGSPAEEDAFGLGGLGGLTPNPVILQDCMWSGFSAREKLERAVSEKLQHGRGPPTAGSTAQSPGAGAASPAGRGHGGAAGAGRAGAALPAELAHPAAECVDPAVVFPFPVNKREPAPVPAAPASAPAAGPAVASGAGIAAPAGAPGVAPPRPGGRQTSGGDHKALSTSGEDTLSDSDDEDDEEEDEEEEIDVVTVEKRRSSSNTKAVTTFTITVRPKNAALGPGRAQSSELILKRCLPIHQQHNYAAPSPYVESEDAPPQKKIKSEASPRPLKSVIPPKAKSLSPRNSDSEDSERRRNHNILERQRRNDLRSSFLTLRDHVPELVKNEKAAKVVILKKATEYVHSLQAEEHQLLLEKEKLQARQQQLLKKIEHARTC
How it was run: (§1)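 NGP cells were treated with 500 nM compound and harvested at 0, 1, 3, 6, 24, 48 and 72 h. RIPA lysates (35 µg) were run on 10% SDS-PAGE and blotted to nitrocellulose. AURKA and MYCN were probed with vinculin as loading control and quantified by densitometry. Values are percent remaining relative to the DMSO control at each timepoint (n = 3).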

[2] = molecular target: T2, Protein cereblon/Aurora kinase A (Homo sapiens) (UniProt O14965+Q96SW2); assay: PROTAC activity at AURKA/CRBN in human NGP cells assessed as increase in pRPA32 level at 10 to 1000 nM measured for 24 hrs by immunoblotting analysis; type: cell-based; conditions: dose 10-1000 nM
T2 sequence (O14965 whole entry, looked up): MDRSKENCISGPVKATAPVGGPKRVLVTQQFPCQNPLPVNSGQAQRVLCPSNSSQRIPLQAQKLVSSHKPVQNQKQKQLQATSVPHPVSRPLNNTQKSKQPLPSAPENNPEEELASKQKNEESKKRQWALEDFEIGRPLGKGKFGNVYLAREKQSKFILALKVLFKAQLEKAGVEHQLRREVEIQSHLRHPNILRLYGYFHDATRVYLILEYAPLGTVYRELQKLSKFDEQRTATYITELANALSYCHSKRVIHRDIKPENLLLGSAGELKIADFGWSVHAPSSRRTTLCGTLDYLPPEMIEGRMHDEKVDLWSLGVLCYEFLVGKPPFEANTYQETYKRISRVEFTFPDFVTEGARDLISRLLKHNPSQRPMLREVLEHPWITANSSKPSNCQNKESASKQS
T2 sequence (Q96SW2 whole entry, looked up): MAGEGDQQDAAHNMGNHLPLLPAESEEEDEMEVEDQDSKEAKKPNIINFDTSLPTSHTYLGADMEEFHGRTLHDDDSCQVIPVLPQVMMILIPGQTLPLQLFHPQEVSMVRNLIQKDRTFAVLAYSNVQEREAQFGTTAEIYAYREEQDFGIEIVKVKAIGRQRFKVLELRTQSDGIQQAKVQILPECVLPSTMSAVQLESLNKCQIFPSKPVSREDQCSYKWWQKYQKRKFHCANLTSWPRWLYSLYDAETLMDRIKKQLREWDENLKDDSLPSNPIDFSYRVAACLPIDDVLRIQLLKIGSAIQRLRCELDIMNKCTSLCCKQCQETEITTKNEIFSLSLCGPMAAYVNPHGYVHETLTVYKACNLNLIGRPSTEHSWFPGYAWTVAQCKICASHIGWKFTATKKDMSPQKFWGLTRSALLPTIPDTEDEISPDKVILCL

[3] = molecular target: T2, Protein cereblon/Aurora kinase A (Homo sapiens); assay: PROTAC activity at AURKA/CRBN in human NGP cells assessed as AURKA degradation at 0.1 to 1000 nM measured for 24 hrs by Western blot analysis relative to control; type: cell-based; conditions: dose 0.1-1000 nM
How it was run: (§2)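 NGP cells were seeded at about 2×10^6 per flask, adhered for 48 h, and were then treated for 24 h with DMSO matched. Lysis was in RIPA with protease/phosphatase inhibitors. AURKA was quantified by capillary Simple Western with peak areas normalised to vinculin. Fold change is relative to DMSO (mean ± SD, n = 3).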

[4] = Antiproliferative activity against human N206 cells assessed as reduction in cell viability incubated for 48 hrs relative to control; type: functional
[5] = Growth inhibition of patient derived NB139 Neuroblastoma organoid assessed as reduction in viability incubated for […] by CellTiter Glo 3D assay relative to control; type: functional; conditions: Homo sapiens
IMR-32 = assay: Antiproliferative activity against human IMR-32 cells assessed as reduction in cell viability incubated for 48 hrs; type: functional, cell-based; conditions: IMR-32, 48 h
How it was run: (§3)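 Cells were grown in RPMI 1640 with 10% FCS and 2 mM L-glutamine. Seeding was 4500 cells/well for NGP, IMR-32 and N206, and 2100 cells/well for SK-N-AS, with adherence overnight. Compound was dispensed over a concentration range in triplicate. Confluence was imaged live for 48 h and normalised to the DMSO control. Absolute IC50 came from a four-parameter variable-slope fit (n = 4).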

[6] = molecular target: T2, Protein cereblon/Aurora kinase A (Homo sapiens); assay: PROTAC activity at AURKA/CRBN in human NGP cells assessed as AURKA degradation at 10 to 1000 nM measured for 24 hrs in presence of thalidomide by Western blot analysis; type: cell-based; conditions: dose 10-1000 nM
[7] = Growth inhibition of patient derived NB059 Neuroblastoma organoid assessed as reduction in viability incubated for […] by CellTiter Glo 3D assay relative to control; type: functional; conditions: Homo sapiens
[8] = Antiproliferative activity against human NGP cells assessed as reduction in cell viability incubated for 48 hrs relative to control; type: functional
SK-N-AS = assay: Antiproliferative activity against human SK-N-AS cells assessed as reduction in cell viability incubated for 48 hrs; type: functional, cell-based; conditions: Homo sapiens, SK-N-AS, 48 h; read-out: IC50; how it was run: as §3
[9] = Growth inhibition of patient derived NB067 Neuroblastoma organoid assessed as reduction in viability incubated for […] by CellTiter Glo 3D assay relative to control; type: functional; conditions: Homo sapiens
[10] = Antiproliferative activity against human N206 cells assessed as reduction in cell viability incubated for 48 hrs; type: functional, cell-based; how it was run: as §3
[11] = Growth inhibition of patient derived 000GKX Neuroblastoma organoid assessed as reduction in viability incubated for […] by CellTiter Glo 3D assay relative to control; type: functional; conditions: Homo sapiens
[12] = Growth inhibition of patient derived 000GKX Neuroblastoma organoid assessed as reduction in viability […] by CellTiter Glo 3D assay; type: functional, tissue-based, Homo sapiens
How it was run: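 Patient-derived organoids were dissociated to single cells with Accutase and seeded in NB organoid medium at 5000 (000GKX), 20000 (NB059), 5000 (NB067) or 3000 (NB139) cells/well. Compound was added after 24 h over a concentration range in triplicate, with DMSO matched. Incubation was 120 h at 37 °C and 5% CO2. Viability was read by CellTiter-Glo 3D, and absolute IC50 derived (n = 1).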

[13] = molecular target: T2, Protein cereblon/Aurora kinase A (Homo sapiens); assay: PROTAC activity at AURKA/CRBN in human NGP cells assessed as AURKA degradation at 100 nM measured for 3 hrs by shotgun proteome profiling relative to control
[14] = Antiproliferative activity against human NGP cells assessed as reduction in cell viability incubated for 48 hrs; type: functional, cell-based; how it was run: as §3
[15] = molecular target: T2, Protein cereblon/Aurora kinase A (Homo sapiens); assay: PROTAC activity at AURKA/CRBN in human NGP cells assessed as AURKA degradation at 10 to 1000 nM measured for 24 hrs by immunoblotting analysis; type: cell-based; conditions: dose 10-1000 nM; how it was run: as §2
[16] = molecular target: T1, N-myc proto-oncogene protein (Homo sapiens); assay: Induction of MYCN degradation in human NGP cells at 500 nM by Western blot analysis; type: cell-based; conditions: time <= 72.0 hrs; how it was run: as §1
[17] = molecular target: T2, Protein cereblon/Aurora kinase A (Homo sapiens); assay: PROTAC activity at AURKA/CRBN in human NGP cells assessed as reduction in AURKA level at 500 nM measured for 48 hrs by Western blot analysis; type: cell-based; set-up: scale not given: the % may be the effect or the level left; how it was run: as §1
[18] = molecular target: T2, Protein cereblon/Aurora kinase A (Homo sapiens); assay: PROTAC activity at AURKA/CRBN in human NGP cells assessed as AURKA degradation at 10 to 1000 nM measured for 24 hrs in presence of MK-5108 by Western blot analysis; type: cell-based; conditions: dose 10-1000 nM
[19] = molecular target: T2, Protein cereblon/Aurora kinase A (Homo sapiens); assay: PROTAC activity at AURKA/CRBN in human NGP cells assessed as reduction in AURKA level at 500 nM measured for 1 hr by Western blot analysis; type: cell-based; set-up: scale not given: the % may be the effect or the level left; how it was run: as §1
[20] = molecular target: T2, Protein cereblon/Aurora kinase A (Homo sapiens); assay: PROTAC activity at AURKA/CRBN in human NGP cells assessed as increase in pCHK1 level at 10 to 1000 nM measured for 24 hrs by immunoblotting analysis; type: cell-based; conditions: dose 10-1000 nM

**Q.** Which Activity [1] does the source give for `O=C1CCC(N2C(=O)c3cccc(OCCOCCOCCOCCNC(=O)[C@]4(Cc5cccc(Nc6nccs6)n5)CC[C@@H](Oc5cccc(Cl)c5F)CC4)c3C2=O)C(=O)N1` (some centres not stated) here?
**A.** 73%

**Q.** What about the Activity [2] of the same molecule?
**A.** Active

**Q.** And the Emax [3]?
**A.** 89%

**Q.** And the Emax [4]?
**A.** 53.5%

**Q.** And the Emax [5]?
**A.** 37.8%

**Q.** And the pIC50 (IMR-32)?
**A.** 7.67

**Q.** And the Activity [6]?
**A.** inactive

**Q.** And the Emax [7]?
**A.** 80.2%

**Q.** What about the Emax [8] of the same molecule?
**A.** 27.8%

**Q.** What about the pIC50 (SK-N-AS) of the same molecule?
**A.** 5.17

**Q.** And the Emax [9]?
**A.** 15.5%

**Q.** What about the IC50 [10] of the same molecule?
**A.** Not Active

**Q.** And the Emax [11]?
**A.** 38.2%

**Q.** And the IC50 [12]?
**A.** Not Active

**Q.** What about the Activity [13] of the same molecule?
**A.** Active

**Q.** What about the pIC50 [14] of the same molecule?
**A.** 7.50

**Q.** What about the Activity [15] of the same molecule?
**A.** Active

**Q.** And the Activity [16]?
**A.** Dose-Dependent Effect

**Q.** And the Activity [17]?
**A.** 100%

**Q.** And the Activity [18]?
**A.** inactive

**Q.** What about the Activity [19] of the same molecule?
**A.** 7%

**Q.** What about the Activity [20] of the same molecule?
**A.** Active
